Active and inactive are the calls of the source. No cut-off for these calls is given here.
Columns and labels:
[1] = Inhibition of alpha-chymotrypsin assessed as decrease in proteolysis of BSA at 1 mg/ml after 60 mins by SDS-PAGE
How it was run: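 Chymotrypsin digestion of BSA (1 mg/ml stock) in 0.01 M phosphate buffer at 38 °C, with free enzyme or enzyme preincubated with inhibitor. Digestion fragments resolved by SDS–PAGE with Coomassie Brilliant Blue staining. Loss of the intact BSA band and appearance of hydrolysed fragments were scored.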

[2] = Inhibition of alpha-chymotrypsin by Lineweaver-Burke plot analysis
How it was run: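 Chymotrypsin kinetics followed by UV-vis using N-benzoyl tyrosine ethyl ester substrate at 169–340 µM in 80 mM Tris HCl, pH 7.8, with CaCl2. Inhibitor varied across several concentrations. Reciprocal initial rate plotted against reciprocal substrate concentration (Lineweaver–Burk) to assign inhibition type and derive Ki.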

[3] = Inhibition of alpha-chymotrypsin assessed as decrease in proteolysis of BSA at 5.9 uM to 35 uM by Lowry method
How it was run: (§1)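 BSA (1 mg/ml stock) in 0.01 M phosphate buffer digested with chymotrypsin (1 mg/ml solution) at 38 °C for a set time, free enzyme or enzyme preincubated with inhibitor at three concentrations. Undigested BSA precipitated with 4% trichloroacetic acid and removed by centrifugation. Hydrolysed products in the supernatant quantified by Lowry method and compared with the uninhibited control.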

[4] = Inhibition of alpha-chymotrypsin assessed as decrease in proteolysis of BSA at 10.23 uM to 40.9 uM by Lowry method; how it was run: as §1
[5] = Inhibition of alpha-chymotrypsin assessed as decrease in proteolysis of BSA at 93 uM to 372 uM by Lowry method; how it was run: as §1
[6] = Inhibition of alpha-chymotrypsin assessed as decrease in proteolysis of BSA at 8.5 uM to 34 uM by Lowry method; how it was run: as §1
[7] = Inhibition of alpha-chymotrypsin assessed as decrease in proteolysis of BSA at 80 uM to 320 uM by Lowry method; how it was run: as §1
[8] = Inhibition of alpha-chymotrypsin assessed as decrease in proteolysis of BSA at 4.6 uM to 7.7 uM by Lowry method; how it was run: as §1

Structure (SMILES) | Activity [1] | Ki [2] | further results
CC(C)(C)OC(=O)N[C@@H](Cc1ccccc1)C(=O)OCC(=O)N1CC#Cc2ccccc2C#CCC1 | Active | 30 µM | Activity [3]: Active
CC(C)(C)OC(=O)N[C@@H](Cc1ccccc1)C(=O)OCC(=O)N1CC#C/C=C\C#CCC1 | Active |  | Activity [4]: Active
CC(C)(C)OC(=O)N[C@@H](Cc1ccccc1)C(=O)OCC(=O)N1CCCCC1 | inactive |  | Activity [5]: inactive
C[C@H](NC(=O)OC(C)(C)C)C(=O)N[C@@H](Cc1ccccc1)C(=O)NCCC#Cc1ccccc1C#CC=O | Active | 12 µM | Activity [6]: Active

Continued, in another order:

Activity [1] | Ki [2] | Structure (SMILES) | further results
inactive |  | CC(C)(C)OC(=O)N[C@@H](Cc1ccccc1)C(=O)N1CCc2ccccc2C1 | Activity [7]: inactive
Active | 3 µM | CC(C)(C)OC(=O)N[C@@H](Cc1ccccc1)C(=O)N1CC#Cc2ccccc2C#CCC1 | Activity [8]: Active

From ChEMBL document CHEMBL1151925, “Design and synthesis of enediyne-peptide conjugates and their inhibiting activity against chymotrypsin” (Bioorg Med Chem, 2009)
